Assay results published in the M2OR odorant receptor database.
Changes are numbered by the printed parent chain.

Key:
Conditions in all cases: stereoisomer not certain
OR7A5 M81I = tested on: T1, OR7A5 M81I
T1 sequence (whole entry): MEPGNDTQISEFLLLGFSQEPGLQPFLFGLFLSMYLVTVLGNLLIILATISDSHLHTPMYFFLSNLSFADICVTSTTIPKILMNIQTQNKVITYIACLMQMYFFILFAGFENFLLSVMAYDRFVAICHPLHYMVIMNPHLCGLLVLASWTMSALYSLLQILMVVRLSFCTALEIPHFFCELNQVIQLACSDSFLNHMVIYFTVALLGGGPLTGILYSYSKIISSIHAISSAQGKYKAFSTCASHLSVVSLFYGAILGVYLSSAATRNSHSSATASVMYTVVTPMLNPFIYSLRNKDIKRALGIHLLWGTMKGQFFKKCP
Outline: (§1)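 Whether a receptor–molecule pair is responsive (active) rests on the original authors' judgment that its measured signal was statistically different from baseline. Pairs without that judgment are non-responsive (inactive). Sources used varied assay methods, commonly transient luciferase assays in mammalian cell lines.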

OR7C1 (Homo sapiens) = molecular target: T2, OR7C1 (Homo sapiens) (UniProt O76099)
T2 sequence (whole entry): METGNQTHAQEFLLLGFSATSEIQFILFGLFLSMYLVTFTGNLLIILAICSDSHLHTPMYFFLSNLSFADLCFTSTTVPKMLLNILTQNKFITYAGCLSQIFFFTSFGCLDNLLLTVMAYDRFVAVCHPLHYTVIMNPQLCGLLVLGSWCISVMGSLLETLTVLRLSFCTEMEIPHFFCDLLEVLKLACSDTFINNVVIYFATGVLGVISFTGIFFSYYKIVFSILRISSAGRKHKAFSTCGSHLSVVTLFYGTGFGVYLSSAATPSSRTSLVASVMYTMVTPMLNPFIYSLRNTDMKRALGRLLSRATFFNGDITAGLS
Outline: as §1

OR7C1 V126I E171K = tested on: T3, OR7C1 V126I E171K
T3 sequence (whole entry): T2 sequence (whole entry) with V126I, E171K
Outline: as §1

OR7C2 (Homo sapiens) = molecular target: T4, OR7C2 (Homo sapiens) (UniProt O60412)
T4 sequence (whole entry): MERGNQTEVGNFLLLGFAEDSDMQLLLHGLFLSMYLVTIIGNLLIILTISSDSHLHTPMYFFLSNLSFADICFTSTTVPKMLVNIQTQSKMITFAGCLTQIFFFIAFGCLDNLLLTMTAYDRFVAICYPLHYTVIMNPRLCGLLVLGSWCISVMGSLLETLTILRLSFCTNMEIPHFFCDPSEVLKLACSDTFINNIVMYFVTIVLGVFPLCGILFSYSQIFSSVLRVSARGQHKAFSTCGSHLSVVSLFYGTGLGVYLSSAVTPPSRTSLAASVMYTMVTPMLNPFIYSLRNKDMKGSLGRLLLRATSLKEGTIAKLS
Outline: as §1

OR7D2 (Homo sapiens) = molecular target: T5, OR7D2 (Homo sapiens) (UniProt Q96RA2)
T5 sequence (whole entry): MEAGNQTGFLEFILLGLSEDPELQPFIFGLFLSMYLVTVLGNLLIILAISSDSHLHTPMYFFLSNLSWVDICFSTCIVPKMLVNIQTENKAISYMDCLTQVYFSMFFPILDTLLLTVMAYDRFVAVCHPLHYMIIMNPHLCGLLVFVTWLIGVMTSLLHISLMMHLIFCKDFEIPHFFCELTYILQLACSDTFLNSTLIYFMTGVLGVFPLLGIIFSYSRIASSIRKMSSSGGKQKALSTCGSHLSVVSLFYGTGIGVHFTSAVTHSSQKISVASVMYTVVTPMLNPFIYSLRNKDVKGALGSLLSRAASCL
Outline: as §1

OR7D4 (Homo sapiens) = molecular target: T6, OR7D4 (Homo sapiens) (UniProt Q8NG98)
T6 sequence (whole entry): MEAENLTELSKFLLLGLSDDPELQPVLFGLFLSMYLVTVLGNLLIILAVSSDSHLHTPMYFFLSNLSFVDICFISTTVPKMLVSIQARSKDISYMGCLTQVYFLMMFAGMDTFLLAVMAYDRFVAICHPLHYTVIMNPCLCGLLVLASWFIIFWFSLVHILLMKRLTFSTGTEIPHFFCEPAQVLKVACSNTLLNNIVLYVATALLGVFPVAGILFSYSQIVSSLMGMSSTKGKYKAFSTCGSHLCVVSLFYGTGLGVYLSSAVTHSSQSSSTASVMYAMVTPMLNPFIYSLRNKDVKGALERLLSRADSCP
Outline: as §1

OR7D4 R88W = tested on: T7, OR7D4 R88W
T7 sequence (whole entry): T6 sequence (whole entry) with R88W
Outline: as §1

OR7D4 = tested on: T8, OR7D4
T8 sequence (whole entry): T6 sequence (whole entry) with R88W, T133M
Outline: as §1

OR7E24 (Homo sapiens) = molecular target: T9, OR7E24 (Homo sapiens) (UniProt Q6IFN5)
T9 sequence (whole entry): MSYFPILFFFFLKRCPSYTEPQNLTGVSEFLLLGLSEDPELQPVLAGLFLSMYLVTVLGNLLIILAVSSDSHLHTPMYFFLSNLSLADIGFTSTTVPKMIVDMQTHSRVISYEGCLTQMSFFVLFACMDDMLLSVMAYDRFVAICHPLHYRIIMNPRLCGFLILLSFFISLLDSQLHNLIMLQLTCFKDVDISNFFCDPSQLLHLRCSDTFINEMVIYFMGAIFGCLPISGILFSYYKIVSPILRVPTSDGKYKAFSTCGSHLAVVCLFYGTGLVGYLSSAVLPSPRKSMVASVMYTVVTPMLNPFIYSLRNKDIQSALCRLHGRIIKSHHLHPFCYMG
Outline: as §1

OR7G1 (Homo sapiens) = molecular target: T10, OR7G1 (Homo sapiens) (UniProt Q8NGA0)
T10 sequence (whole entry): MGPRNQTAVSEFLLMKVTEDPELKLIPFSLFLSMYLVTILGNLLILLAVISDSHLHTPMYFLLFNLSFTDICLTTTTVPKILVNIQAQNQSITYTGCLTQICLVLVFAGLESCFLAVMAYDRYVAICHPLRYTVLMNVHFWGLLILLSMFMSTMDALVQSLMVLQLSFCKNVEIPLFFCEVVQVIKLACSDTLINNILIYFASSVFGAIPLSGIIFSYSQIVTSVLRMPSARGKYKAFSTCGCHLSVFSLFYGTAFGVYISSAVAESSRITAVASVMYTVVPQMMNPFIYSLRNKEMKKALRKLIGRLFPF
Outline: as §1

OR7G2 = tested on: T11, OR7G2
T11 sequence (whole entry): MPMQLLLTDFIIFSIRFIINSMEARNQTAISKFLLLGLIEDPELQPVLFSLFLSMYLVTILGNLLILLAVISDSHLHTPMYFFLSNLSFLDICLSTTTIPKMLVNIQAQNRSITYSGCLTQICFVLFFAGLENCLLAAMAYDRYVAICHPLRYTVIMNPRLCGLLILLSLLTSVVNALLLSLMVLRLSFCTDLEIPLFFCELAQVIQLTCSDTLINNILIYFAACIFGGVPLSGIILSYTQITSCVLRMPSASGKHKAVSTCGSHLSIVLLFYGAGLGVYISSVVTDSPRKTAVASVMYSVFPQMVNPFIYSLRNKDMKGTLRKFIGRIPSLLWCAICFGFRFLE
Outline: as §1

OR7G3 (Homo sapiens) = molecular target: T12, OR7G3 (Homo sapiens) (UniProt Q8NG95)
T12 sequence (whole entry): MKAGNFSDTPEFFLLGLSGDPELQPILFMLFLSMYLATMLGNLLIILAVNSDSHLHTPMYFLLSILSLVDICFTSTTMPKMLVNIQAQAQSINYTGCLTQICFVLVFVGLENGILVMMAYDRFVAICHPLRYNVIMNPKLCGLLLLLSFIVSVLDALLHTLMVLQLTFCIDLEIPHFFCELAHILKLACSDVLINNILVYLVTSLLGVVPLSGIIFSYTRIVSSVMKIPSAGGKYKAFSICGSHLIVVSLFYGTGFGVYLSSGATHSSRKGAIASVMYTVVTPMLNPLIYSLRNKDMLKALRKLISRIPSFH
Outline: as §1

OR7G3 M29V = tested on: T13, OR7G3 M29V
T13 sequence (whole entry): T12 sequence (whole entry) with M29V
Outline: as §1

OR8A1 (Homo sapiens) = molecular target: T14, OR8A1 (Homo sapiens) (UniProt Q8NGG7)
T14 sequence (whole entry): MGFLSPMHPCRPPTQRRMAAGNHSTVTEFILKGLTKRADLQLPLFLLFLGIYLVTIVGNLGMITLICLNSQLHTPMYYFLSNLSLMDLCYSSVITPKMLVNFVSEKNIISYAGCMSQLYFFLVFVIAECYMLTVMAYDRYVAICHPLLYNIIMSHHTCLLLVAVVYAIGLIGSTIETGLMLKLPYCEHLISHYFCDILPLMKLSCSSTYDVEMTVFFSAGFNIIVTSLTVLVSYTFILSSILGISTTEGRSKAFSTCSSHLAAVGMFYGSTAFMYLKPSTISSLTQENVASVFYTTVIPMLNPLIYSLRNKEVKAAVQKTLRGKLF
Outline: as §1

OR8B12 (Homo sapiens) = molecular target: T15, OR8B12 (Homo sapiens) (UniProt Q8NGG6)
T15 sequence (whole entry): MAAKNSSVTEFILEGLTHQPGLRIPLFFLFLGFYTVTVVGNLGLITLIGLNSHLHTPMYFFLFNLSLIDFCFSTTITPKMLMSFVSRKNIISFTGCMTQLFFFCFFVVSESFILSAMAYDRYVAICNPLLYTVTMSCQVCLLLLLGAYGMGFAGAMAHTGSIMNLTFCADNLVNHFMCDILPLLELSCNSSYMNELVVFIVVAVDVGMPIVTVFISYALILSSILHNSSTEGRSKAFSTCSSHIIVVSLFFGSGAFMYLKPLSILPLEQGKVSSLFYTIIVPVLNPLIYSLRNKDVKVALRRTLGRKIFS
Outline: as §1

OR8B2 (Homo sapiens) = molecular target: T16, OR8B2 (Homo sapiens) (UniProt Q96RD0)
T16 sequence (whole entry): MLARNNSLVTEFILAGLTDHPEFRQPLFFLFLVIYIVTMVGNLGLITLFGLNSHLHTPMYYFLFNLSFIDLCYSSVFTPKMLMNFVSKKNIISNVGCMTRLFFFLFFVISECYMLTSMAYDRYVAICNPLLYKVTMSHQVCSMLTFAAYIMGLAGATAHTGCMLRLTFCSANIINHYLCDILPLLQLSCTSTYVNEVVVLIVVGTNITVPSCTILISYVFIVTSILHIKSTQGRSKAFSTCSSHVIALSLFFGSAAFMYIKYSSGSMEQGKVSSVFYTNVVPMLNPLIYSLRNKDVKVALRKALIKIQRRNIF
Outline: as §1

OR8B2 L164F = tested on: T17, OR8B2 L164F
T17 sequence (whole entry): T16 sequence (whole entry) with L164F
Outline: as §1

OR8B2 S273F = tested on: T18, OR8B2 S273F
T18 sequence (whole entry): T16 sequence (whole entry) with S273F
Outline: as §1

OR8B3 (Homo sapiens) = molecular target: T19, OR8B3 (Homo sapiens) (UniProt Q8NGG8)
T19 sequence (whole entry): T16 sequence (whole entry) with R24Q, I34V, T47I, N94Y, R100Q, T205I, T208M
Outline: as §1

OR7G2 (Homo sapiens) = molecular target: T20, OR7G2 (Homo sapiens) (UniProt Q8NG99)
T20 sequence (whole entry): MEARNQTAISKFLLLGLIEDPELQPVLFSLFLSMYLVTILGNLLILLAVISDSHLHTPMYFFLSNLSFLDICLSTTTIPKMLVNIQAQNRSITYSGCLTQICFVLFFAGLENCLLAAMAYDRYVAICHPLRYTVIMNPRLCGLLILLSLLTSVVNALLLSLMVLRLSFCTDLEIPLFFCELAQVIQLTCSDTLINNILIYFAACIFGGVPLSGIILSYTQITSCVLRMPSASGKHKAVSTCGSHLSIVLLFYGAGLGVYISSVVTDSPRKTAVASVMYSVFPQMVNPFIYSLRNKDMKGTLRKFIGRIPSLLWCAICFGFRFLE
Outline: as §1

Measured: odorant receptor agonist call;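 further: active if original authors judged signal statistically different from baseline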

CC1=C(O)C(=O)OC1C (stereo not given)
not listed: OR7G2 (Homo sapiens)
inactive: all other assays above

CCCCCC(=O)C(C)C(C)=O (stereo not given)
not listed: OR7A5 M81I | OR7C1 V126I E171K | OR7D4 R88W | OR7D4 | OR7G2 | OR7G3 M29V | OR8B2 L164F | OR8B2 S273F
inactive: all other assays above

CC(CO)CS (stereo not given)
not listed: OR7A5 M81I | OR7C1 V126I E171K | OR7D4 R88W | OR7D4 | OR7G2 | OR7G3 M29V | OR8B2 L164F | OR8B2 S273F
inactive: all other assays above

CCCCCCC=CCCC=O
not listed: OR7G2
inactive: all other assays above

CC1=NC(C)C(C)S1 (stereo not given)
not listed: OR7G2 (Homo sapiens)
inactive: all other assays above

CCCCC(S)C(C)CO (stereo not given)
not listed: OR7A5 M81I | OR7C1 V126I E171K | OR7D4 R88W | OR7D4 | OR7G2 | OR7G3 M29V | OR8B2 L164F | OR8B2 S273F
inactive: all other assays above

CCCCCC(S)C(C)CO (stereo not given)
not listed: OR7A5 M81I | OR7C1 V126I E171K | OR7D4 R88W | OR7D4 | OR7G2 | OR7G3 M29V | OR8B2 L164F | OR8B2 S273F
inactive: all other assays above

O=c1ccc2ccccc2o1
inactive: OR8B2 (Homo sapiens)

CCCC(S)CCOC(C)=O (stereo not given)
not listed: OR7G2 (Homo sapiens)
inactive: all other assays above
